Source: ChEMBL document CHEMBL1821687, “Discovery, synthesis, and biological evaluation of novel SMN protein modulators” (J Med Chem, 2011)
The source made the active and inactive calls. The rule behind the calls is not given here.

What was measured:
[1] = molecular target: Survival motor neuron protein (Homo sapiens) (UniProt Q16637); experiment: Activation of SMN expressed in HEK293 cells assessed as rate of induction by SMN2-promotor driven luciferase reporter gene assay relative to basal level; assay type: cell-based; design: concentration or dose not given beside the values
Survival motor neuron protein (Homo sapiens), sequence (Q16637 whole entry): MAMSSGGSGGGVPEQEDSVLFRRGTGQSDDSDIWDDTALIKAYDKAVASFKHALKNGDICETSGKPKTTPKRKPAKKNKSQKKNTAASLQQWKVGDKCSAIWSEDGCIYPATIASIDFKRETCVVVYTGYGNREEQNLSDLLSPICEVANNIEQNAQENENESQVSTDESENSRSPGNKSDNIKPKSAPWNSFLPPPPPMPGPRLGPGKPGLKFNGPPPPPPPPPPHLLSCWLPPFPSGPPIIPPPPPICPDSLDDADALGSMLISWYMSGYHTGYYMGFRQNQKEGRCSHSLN
How it was run: (§1)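 HEK-293 cells stably carrying the SMN2 reporter construct, kept in DMEM with 10% FCS, glutamax, pyruvate, pen/strep and 200 µg/mL hygromycin, and assayed without hygromycin. 2,000 cells/well were plated and adhered overnight at 37 °C, 5% CO2. Compounds were added as a 7-point titration, 50 µM to 25 nM final, in 0.46% DMSO, for 30–36 h. OneGlo luminescence was normalized to 4.5 mM sodium butyrate (100%) and DMSO (0%).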

[2] = molecular target: Survival motor neuron protein (Homo sapiens) (UniProt Q16637); experiment: Activation of SMN expressed in HEK293 cells assessed as concentration required to reach 50% of maximum luciferase signal by SMN2-promotor driven luciferase reporter gene assay; assay type: cell-based; how it was run: as §1

O=C(C1CCN(c2nc(-c3ccc(Br)cc3)cs2)CC1)N1CCOCC1
Activity [1]: 77% | Activity [2]: 30.8 µM

CS(=O)(=O)c1ccc(-c2csc(N3CCC(C(N)=O)CC3)n2)cc1
Activity [2]: inactive

N#Cc1ccccc1-c1csc(N2CCC(C(N)=O)CC2)n1
Activity [2]: inactive

NC(=O)C1CCN(c2ncc(-c3ccc(Cl)cc3)s2)CC1
Activity [1]: 498% | Activity [2]: 0.154 µM

CN(C)c1cccc(-c2ccnc(N3CCC(C(N)=O)CC3)n2)c1
Activity [1]: 446% | Activity [2]: 0.772 µM

NC(=O)C1CCN(c2nc(-c3ccc(Oc4ccccc4)cc3)cs2)CC1
Activity [1]: 240% | Activity [2]: 4.87 µM

CN(C)c1cccc(-c2nccc(N3CCC(C(N)=O)CC3)n2)c1
Activity [1]: 306% | Activity [2]: 12.2 µM

NC(=O)C1CCN(c2ncc(-c3ccc(Br)cc3)s2)CC1
Activity [1]: 599% | Activity [2]: 0.224 µM

NC(=O)C1CCN(c2nccc(-c3ccc4c(c3)OCCCO4)n2)CC1
Activity [1]: 234% | Activity [2]: 1.54 µM

Cn1ccc2cc(-c3csc(N4CCC(C(N)=O)CC4)n3)ccc21
Activity [1]: 534% | Activity [2]: 7.72 µM

NC(=O)C1CCN(c2nc(-c3cc4ccccc4o3)cs2)CC1
Activity [2]: 15.4 µM

NC(=O)C1CCN(c2nc(-c3ccccc3F)cs2)CC1
Activity [1]: 274% | Activity [2]: 2.44 µM

NC(=O)C1CCN(c2nc(-c3ccccc3Cl)cs2)CC1
Activity [1]: 57% | Activity [2]: 7.72 µM

NC(=O)C1CCN(c2nc(-c3cccc4sc5ccccc5c34)cs2)CC1
Activity [1]: 369% | Activity [2]: 30.7 µM

COc1cc(OC)cc(-c2csc(N3CCC(C(N)=O)CC3)n2)c1
Activity [1]: 45% | Activity [2]: 7.72 µM

NC(=O)C1CCN(c2ncc(-c3cccc(N4CCCC4)c3)s2)CC1
Activity [1]: 685% | Activity [2]: 0.387 µM

CN(C)C(=O)c1ccc(-c2csc(N3CCC(C(N)=O)CC3)n2)cc1
Activity [1]: 51% | Activity [2]: 12.2 µM

CN(C)C(=O)C1CCN(c2nc(-c3ccc(Br)cc3)cs2)CC1
Activity [1]: 43% | Activity [2]: 30.8 µM

CC(C)Oc1cccc(-c2csc(N3CCC(C(N)=O)CC3)n2)c1
Activity [1]: 605% | Activity [2]: 0.77 µM

CN(C)c1cccc(-c2nnc(N3CCC(C(N)=O)CC3)s2)c1
Activity [1]: 448% | Activity [2]: 0.387 µM

CN(C)c1ccc(-c2csc(N3CCC(C(N)=O)CC3)n2)cc1
Activity [1]: 64% | Activity [2]: 30.7 µM

NC(=O)C1CCN(c2nccc(-c3ccc4c(c3)OCCO4)n2)CC1
Activity [1]: 364% | Activity [2]: 1.22 µM

CC(C)COc1ccc(-c2csc(N3CCC(C(N)=O)CC3)n2)cc1
Activity [1]: 54% | Activity [2]: 3.07 µM

NC(=O)C1CCN(c2nc(-c3ccc(-c4ccccc4)cc3)cs2)CC1
Activity [1]: 58% | Activity [2]: 24.4 µM

CC(C(=O)O)c1ccc(N2Cc3ccccc3C2=O)cc1 (stereo unspecified)
Activity [2]: > 1 µM

NC(=O)C1CCN(c2nc(-c3cccc([N+](=O)[O-])c3)cs2)CC1
Activity [1]: 20% | Activity [2]: 3.87 µM

Brc1ccc(-c2csc(N3CCC(c4nnn[nH]4)CC3)n2)cc1
Activity [1]: 67% | Activity [2]: 12.2 µM

CN(C)c1cccc(-c2cnc(N3CCC(C(N)=O)CC3)nc2)c1
Activity [1]: 236% | Activity [2]: 0.613 µM

O=C(NCCc1ccccc1)C1CCN(c2nc(-c3ccc(Br)cc3)cs2)CC1
Activity [1]: 32% | Activity [2]: 6.13 µM

CS(=O)(=O)N1CCN(c2nc(-c3ccc(Br)cc3)cs2)CC1
Activity [2]: inactive

Cc1cccc(-c2csc(N3CCC(C(N)=O)CC3)n2)c1
Activity [1]: 187% | Activity [2]: 30.7 µM

O=S(=O)(c1ccccc1)N1CCN(c2nc(-c3ccc(Br)cc3)cs2)CC1
Activity [2]: inactive

CNC(=O)C1CCN(c2nc(-c3ccc(Br)cc3)cs2)CC1
Activity [1]: 101% | Activity [2]: 7.72 µM

CN(C)c1cccc(-c2ncnc(N3CCC(C(N)=O)CC3)n2)c1
Activity [1]: 200% | Activity [2]: 1.22 µM

NC(=O)C1CCN(c2nc(-c3cccc(N)c3)cs2)CC1
Activity [2]: inactive

NC(=O)C1CCN(c2nc(-c3ccccc3)cs2)CC1
Activity [1]: 167% | Activity [2]: 7.72 µM

NC(=O)C1CCN(c2nc(-c3ccc4c(c3)OCCCO4)cs2)CC1
Activity [1]: 443% | Activity [2]: 0.49 µM

CCOC(=O)C1CCN(c2nc(-c3ccc(Br)cc3)cs2)CC1
Activity [1]: 550% | Activity [2]: 7.72 µM

NC(=O)C1CCN(c2nccc(-c3ccc(Br)cc3)n2)CC1
Activity [1]: 387% | Activity [2]: 0.387 µM

CN(C)c1cccc(-c2cc(N3CCC(C(N)=O)CC3)ncn2)c1
Activity [1]: 81% | Activity [2]: 3.87 µM

COc1ccc(-c2cnc(N3CCC(C(N)=O)CC3)s2)cc1OC
Activity [1]: 209% | Activity [2]: 9.72 µM

NC(=O)C1CCN(c2ncnc(-c3ccc4c(c3)OCCCO4)n2)CC1
Activity [1]: 186% | Activity [2]: 2.44 µM

O=C(c1ccccc1)N1CCN(c2nc(-c3ccc(Br)cc3)cs2)CC1
Activity [2]: inactive

NC(=O)C1CCN(c2nnc(-c3ccc(Br)cc3)s2)CC1
Activity [2]: inactive

NC(=O)C1CCN(c2nc(-c3ccc(Cl)cc3)cs2)CC1
Activity [1]: 381% | Activity [2]: 2.44 µM

NC(=O)C1CCN(c2nc(-c3cccc(Cl)c3)cs2)CC1
Activity [1]: 53% | Activity [2]: 12.2 µM

CC(=O)c1cccc(-c2csc(N3CCC(C(N)=O)CC3)n2)c1
Activity [1]: 356% | Activity [2]: 3.87 µM

NC(=O)C1CCN(c2ncc(-c3cccc(F)c3)s2)CC1
Activity [1]: 601% | Activity [2]: 2.44 µM

NC1CCN(c2nc(-c3ccc(Br)cc3)cs2)CC1
Activity [1]: 182% | Activity [2]: 2.44 µM

NC(=O)C1CCN(c2nc(-c3ccccc3C(F)(F)F)cs2)CC1
Activity [2]: inactive

NC(=O)C1CCN(c2nccc(Cl)n2)CC1
Activity [2]: inactive

O=C(NCc1ccccc1)C1CCN(c2nc(-c3ccc(Br)cc3)cs2)CC1
Activity [2]: inactive

NC(=O)C1CCN(c2ncc(-c3ccc4c(c3)OC(F)(F)O4)s2)CC1
Activity [1]: 598% | Activity [2]: 0.194 µM

O=C(Nc1ccccc1)C1CCN(c2nc(-c3ccc(Br)cc3)cs2)CC1
Activity [1]: 262% | Activity [2]: 2.44 µM

NC(=O)C1CCN(c2nc(-c3cccc(Br)c3)cs2)CC1
Activity [1]: 57% | Activity [2]: 30.8 µM

NC(=O)C1CCN(c2nc(-c3ccc(OC(F)(F)F)cc3)cs2)CC1
Activity [1]: 297% | Activity [2]: 3.07 µM

CN(C)c1cccc(-c2cnc(N3CCC(C(N)=O)CC3)s2)c1
Activity [1]: 550% | Activity [2]: 0.039 µM

NC(=O)C1CCN(c2nc(-c3cccc(F)c3)cs2)CC1
Activity [1]: 64% | Activity [2]: 9.72 µM

NC(=O)C1CCN(c2nc(-c3ccccc3Br)cs2)CC1
Activity [2]: inactive

NC(=O)C1CCN(c2nc(-c3ccccc3[N+](=O)[O-])cs2)CC1
Activity [2]: inactive

CS(=O)(=O)c1cccc(-c2csc(N3CCC(C(N)=O)CC3)n2)c1
Activity [2]: inactive

COc1ccc(-c2csc(N3CCC(C(N)=O)CC3)n2)cc1
Activity [1]: 209% | Activity [2]: 7.72 µM

CS(=O)(=O)c1ccccc1-c1csc(N2CCC(C(N)=O)CC2)n1
Activity [2]: inactive

NC(=O)C1CCN(c2nc(-c3ccc4ccccc4c3)cs2)CC1
Activity [1]: 162% | Activity [2]: 7.72 µM

Cc1noc(C)c1-c1csc(N2CCC(C(N)=O)CC2)n1
Activity [2]: inactive

O=C(C1CCN(c2nc(-c3ccc(Br)cc3)cs2)CC1)N1CCNCC1
Activity [2]: inactive

CN(C)c1cccc(-c2nc(N3CCC(C(N)=O)CC3)ncc2F)c1
Activity [1]: 373% | Activity [2]: 0.387 µM

NC(=O)C1CCN(c2ncc(Br)cn2)CC1
Activity [2]: inactive

CC(=O)N1CCN(c2nc(-c3ccc(Br)cc3)cs2)CC1
Activity [1]: 234% | Activity [2]: 3.07 µM

NC(=O)C1CCN(c2ncc(-c3ccc4c(c3)OCCO4)s2)CC1
Activity [1]: 424% | Activity [2]: 0.097 µM

NC(=O)C1CCN(c2nc(-c3ccc(F)cc3)cs2)CC1
Activity [1]: 288% | Activity [2]: 3.87 µM

NC(=O)C1CCN(c2nc(-c3cccc4ccccc34)cs2)CC1
Activity [2]: inactive

CN(C)c1cccc(-c2ncc(F)c(N3CCC(C(N)=O)CC3)n2)c1
Activity [1]: 141% | Activity [2]: 3.07 µM

O=C(c1ccco1)N1CCN(c2nc(-c3ccc(Br)cc3)cs2)CC1
Activity [2]: inactive

NC(=O)C1CCN(c2ncc(Br)s2)CC1
Activity [2]: inactive

CC(=O)NC1CCN(c2nc(-c3ccc(Br)cc3)cs2)CC1
Activity [1]: -57% | Activity [2]: 15.4 µM

CC(C)(C)OC(=O)NC1CCN(c2nc(-c3ccc(Br)cc3)cs2)CC1
Activity [2]: inactive

O=C(NCCCc1ccccc1)C1CCN(c2nc(-c3ccc(Br)cc3)cs2)CC1
Activity [2]: inactive

NC(=O)C1CCN(c2nc(-c3ccc(N4CCCCC4)nc3)cs2)CC1
Activity [2]: 6.13 µM

N#Cc1cccc(-c2csc(N3CCC(C(N)=O)CC3)n2)c1
Activity [2]: inactive

Brc1ccc(-c2csc(N3CCOCC3)n2)cc1
Activity [2]: inactive

CC(=O)Nc1ccc(-c2csc(N3CCC(C(N)=O)CC3)n2)cc1
Activity [2]: inactive

O=C(NCCCCc1ccccc1)C1CCN(c2nc(-c3ccc(Br)cc3)cs2)CC1
Activity [2]: inactive

NC(=O)C1CCN(c2nc(-c3cccnc3)cs2)CC1
Activity [2]: inactive

NC(=O)C1CCN(c2nc(-c3ccc(OCc4ccccc4)cc3)cs2)CC1
Activity [2]: inactive

NC(=O)C1CCN(c2nc(-c3ccc(N)cc3)cs2)CC1
Activity [2]: inactive

COc1ccccc1-c1csc(N2CCC(C(N)=O)CC2)n1
Activity [2]: inactive

NC(=O)C1CCN(c2nc(-c3ccccc3-c3ccccc3)cs2)CC1
Activity [2]: inactive

Cc1cnc(N2CCC(C(N)=O)CC2)nc1-c1cccc(N(C)C)c1
Activity [2]: inactive

NC(=O)C1CCN(c2nc(-c3cccc(C(F)(F)F)c3)cs2)CC1
Activity [2]: 3.87 µM

CC(=O)C1CCN(c2ncc(-c3ccc4c(c3)OCCCO4)s2)CC1
Activity [2]: inactive

CN(C)c1ccccc1-c1csc(N2CCC(C(N)=O)CC2)n1
Activity [2]: inactive
